Calls of active or inactive are those of the source. The calls are words filed in the database; no cut-off is given here.
Key:
HeLa S3 [1] = test: Inhibition of RNA syntheses in human HeLaS3 cells assessed as inhibition of [3H]uridine incorporation after 40 mins by scintillation counter; format: functional, cell-based
How it was run: (§1)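 HeLaS-3 cells grown in DMEM with fetal calf serum, trypsinized, and resuspended at 10^6 cells/mL in serum-free DMEM at 37 C with 0, 10 or 50 μM compound plus 5 μCi [3H]thymidine (25 Ci/mmol) or [3H]uridine (22 Ci/mmol). Samples at 0-40 min were spotted on GF/C filters, washed in 5% TCA and ethanol, and acid-precipitable radioactivity counted. Mean of three determinations.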

HeLa S3 [2] = test: Inhibition of DNA syntheses in human HeLaS3 cells assessed as [3H]thymidine incorporation at 10 uM after 40 mins by scintillation counter; format: functional, cell-based; how it was run: as §1
K562 [3] = test: Cytotoxicity against human K562 cells assessed as dead cells after 7 days by Burker cell counter; format: functional, cell-based
How it was run: (§2)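 K562 cells in RPMI 1640 with 10% fetal calf serum, seeded at 5000 cells/mL and held 15 h at 37 C in 5% CO2. Serial compound dilutions were added and cells incubated 7 days. Aliquots were mixed with 0.5% trypan blue; unstained and blue cells were counted on a Bürker chamber. Triplicate points, each count averaged from four determinations.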

HeLa S3 [4] = test: Cytostatic activity against human HeLaS3 cells at 40 uM after 24 to 48 hrs compound added for every 24 hrs; format: functional, cell-based
How it was run: (§3)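 Cells (8 × 10^4) grown at 37 C in DMEM with 10% fetal calf serum, 5 mM L-glutamine and 50 μg/mL gentamycin, with or without 40 μM compound for 3 days. Medium and compound were replaced daily. Cultures were counted every day after trypsinization.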

HeLa S3 [5] = test: Inhibition of DNA syntheses in human HeLaS3 cells assessed as [3H]thymidine incorporation at 50 uM after 40 mins by scintillation counter; format: functional, cell-based; how it was run: as §1
HL-60 [6] = test: Induction of apoptosis in human HL60 cells assessed as DNA content at 50 uM after 24 hrs by flow cytometry relative to vehicle-treated control; format: functional
How it was run: (§4)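 HL-60 cells treated with vehicle (0.1% DMSO) or 25-100 μM compound for 24, 48 or 72 h, harvested by centrifugation, PI-stained for 30 min at 37 C in the dark, and analysed by flow cytometry (10 000 gated events). Cells with under 2N DNA content were scored apoptotic. Three independent experiments.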

[7] = Metabolic stability of the compound in human HeLaS3 cell crude extract assessed as compound degradation measured upto 20 hrs pretreated at 40 uM for 3 days; format: ADME, cell-based; details: hela s3, 20 h
How it was run: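 HeLaS-3 cells cultured 3 days with 40 μM compound added fresh every 24 h; crude extract prepared by hypotonic Hepes buffer lysis, dounce homogenization and 10000g spin. Compound (1 mM) was incubated in extract at 37 C for 0, 1, 5 and 20 h, then lyophilized and extracted twice with cold MeOH. Remaining compound was quantified by reverse-phase HPLC.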

NIH3T3 = test: Cytotoxicity against mouse 3T3 cells by phenyltetrazolium bromide assay; format: functional, cell-based
How it was run: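 Murine 3T3 fibroblasts; proliferation measured by MTT assay, with IC50 reported. Each value is the mean of three determinations; Student's t test, p < 0.05.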

HL-60 [8] = test: Cytotoxicity against human HL60 cells after 72 hrs; format: functional, cell-based; details: HL-60, 72 h
How it was run: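 HL-60 cells (40 000/well) in RPMI-1640 with 10% FBS and penicillin/streptomycin, seeded for 24 h, then exposed to vehicle (0.1% DMSO) or a concentration range for 72 h. AlamarBlue (10% v/v) was added for 4.5 h at 37 C and fluorescence read at ex 544/em 590 nm. Viability is relative to vehicle control; IC50 from dose-response curves; three independent experiments.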

Adenosine kinase = Adenosine kinase (Homo sapiens, UniProt P55263); test: Inhibition of human adenosine kinase; details: read-out: IC50
Chain of Adenosine kinase (P55263 whole entry): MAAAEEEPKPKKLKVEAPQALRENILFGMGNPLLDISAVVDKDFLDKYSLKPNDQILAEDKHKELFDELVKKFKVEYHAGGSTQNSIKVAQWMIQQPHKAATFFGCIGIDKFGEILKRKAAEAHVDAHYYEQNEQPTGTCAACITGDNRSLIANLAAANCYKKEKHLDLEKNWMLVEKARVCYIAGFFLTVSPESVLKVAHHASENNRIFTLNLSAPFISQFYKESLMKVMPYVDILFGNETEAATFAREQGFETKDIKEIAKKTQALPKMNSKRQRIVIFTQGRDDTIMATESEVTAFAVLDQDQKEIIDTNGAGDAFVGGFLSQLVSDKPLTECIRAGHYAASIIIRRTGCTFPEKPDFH

[9] = target: T1, Adenosine deaminase (Bos taurus) (UniProt P56658); test: Inhibition of bovine ADA at 100 uM by spectrophotometric analysis
T1 sequence (whole entry): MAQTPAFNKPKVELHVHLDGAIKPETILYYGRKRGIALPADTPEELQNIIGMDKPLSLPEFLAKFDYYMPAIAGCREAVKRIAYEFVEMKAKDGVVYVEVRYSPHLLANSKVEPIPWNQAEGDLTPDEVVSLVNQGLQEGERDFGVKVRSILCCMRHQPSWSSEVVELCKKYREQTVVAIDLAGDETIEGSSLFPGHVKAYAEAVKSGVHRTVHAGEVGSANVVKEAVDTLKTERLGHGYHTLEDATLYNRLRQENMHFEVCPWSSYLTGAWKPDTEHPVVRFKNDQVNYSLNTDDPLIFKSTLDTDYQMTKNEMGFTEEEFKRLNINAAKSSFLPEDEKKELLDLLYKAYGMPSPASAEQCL
How it was run: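 Adenosine deaminase assayed at 30 C with 50 μM Ado, 50 mM potassium phosphate pH 7.2 and 0.3 nM enzyme. Deamination was followed as A262 change over 2 min. Compound tested at 100 μM, with DMSO at most 4% final and a substrate-free blank. Percent inhibition from two determinations in triplicate.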

HL-60 [10] = test: Induction of apoptosis in human HL60 cells assessed as DNA content at 100 uM after 48 hrs by flow cytometry relative to vehicle-treated; format: functional; how it was run: as §4
K562 [11] = test: Growth inhibition of human K562 cells after 7 days by Burker cell counter; format: functional; details: K562, 168 h; how it was run: as §2
HeLa S3 (Homo sapiens) [12] = test: Growth inhibition of human HeLaS-3 cells pretreated for 2 days measured after 24 hrs of compound wash out by Burker cell counter
HeLa S3 (Homo sapiens) [13] = test: Growth inhibition of human HeLaS-3 cells pretreated for 2 days measured after 2 days of compound wash out by Burker cell counter
Homo sapiens = species on record: Homo sapiens; test: Cytostatic activity against human Cen3tel cells at 40 uM after 24 to 48 hrs compound added for every 24 hrs; format: functional, cell-based; how it was run: as §3
HL-60 [14] = test: Induction of apoptosis in human HL60 cells assessed as DNA content at 100 uM after 24 hrs by flow cytometry relative to vehicle-treated; format: functional; how it was run: as §4
[15] = Cellular permeability in human HeLaS3 cells assessed as level of [3H]AMP produced at 2.5 to 25 uM by scintillation counter; format: ADME, cell-based; details: hela s3, 25 µM
How it was run: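 HeLaS-3 cells grown in DMEM with fetal calf serum at 37 C, trypsinized, then resuspended at 10^6 cells/mL in serum-free DMEM with compound and 3 μCi [3H]Ado (25 Ci/mmol) at 37 C. Samples taken at 0, 10, 20, 30 and 40 min were spotted on DE-81 filters and washed. [3H]AMP was measured by scintillation counting. Mean of three determinations.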

For `CCC1(c2ccc(CSc3ccccc3)cc2)Oc2ccccc2-n2cccc2C1=O` (racemic), the IC50 (HeLa S3 [1]) was 50 µM, the Activity (HeLa S3 [2]) was “inactive” and the Activity (K562 [3]) was “Not toxic”. For the same compound, the Activity (HeLa S3 [4]) was “inactive”, the Activity (HeLa S3 [5]) was “inactive” and the Activity (HL-60 [6]) was 44%. For the same compound, the Stability [7] was “Stable”, the IC50 (NIH3T3) was 118 µM and the IC50 (HL-60 [8]) was 34.2 µM. The IC50 (Adenosine kinase) was 1.2 µM, the inhibition [9] was 15% and the Activity (HL-60 [10]) was 90%. The GI50 (K562 [11]) was 1 µM, the “growth inhibition (GI)” value (HeLa S3 (Homo sapiens) [12]) was “Active” and the “growth inhibition (GI)” value (HeLa S3 (Homo sapiens) [13]) was “inactive”. For the same compound, the Activity (Homo sapiens) was “inactive”, the Activity (HL-60 [14]) was 70% and the Drug uptake [15] was “Active”.

— ChEMBL document CHEMBL1687916, “Non-nucleoside inhibitors of human adenosine kinase: synthesis, molecular modeling, and biological studies” (J Med Chem, 2011)
